For experiment [1], the target named is T1, cGMP-specific 3',5'-cyclic phosphodiesterase (Homo sapiens, UniProt O76074). The experiment is described as follows: Inhibition of N-terminal GST-tagged full length recombinant human PDE5A1 catalytic domain expressed in Baculovirus infected Sf9 insect cells using FAM-cGMP as substrate after 1 hr by fluorescence polarization assay.
The species entered for experiment [2] is Homo sapiens. Put plainly: Selectivity ratio of IC50 for N-terminal FLAG-tagged human PDE2A1 (2 to 941 residues) to IC50 for N-terminal GST-tagged full length recombinant human PDE5A1 catalytic domain.
The target of experiment [3] is cGMP-inhibited 3',5'-cyclic phosphodiesterase 3B (Homo sapiens) (UniProt Q13370). Put plainly: Inhibition of N-terminal GST-tagged recombinant human PDE3B (592 end residues) expressed in Baculovirus infected Sf9 insect cells at 30 uM using FAM-cAMP as substrate after 1 hr by fluorescence polarization assay relative to control. A general note: Polarisation of emitted light reports the rotation of a fluorescent probe.
Sequence of cGMP-inhibited 3',5'-cyclic phosphodiesterase 3B (Homo sapiens) (Q13370 whole entry, looked up): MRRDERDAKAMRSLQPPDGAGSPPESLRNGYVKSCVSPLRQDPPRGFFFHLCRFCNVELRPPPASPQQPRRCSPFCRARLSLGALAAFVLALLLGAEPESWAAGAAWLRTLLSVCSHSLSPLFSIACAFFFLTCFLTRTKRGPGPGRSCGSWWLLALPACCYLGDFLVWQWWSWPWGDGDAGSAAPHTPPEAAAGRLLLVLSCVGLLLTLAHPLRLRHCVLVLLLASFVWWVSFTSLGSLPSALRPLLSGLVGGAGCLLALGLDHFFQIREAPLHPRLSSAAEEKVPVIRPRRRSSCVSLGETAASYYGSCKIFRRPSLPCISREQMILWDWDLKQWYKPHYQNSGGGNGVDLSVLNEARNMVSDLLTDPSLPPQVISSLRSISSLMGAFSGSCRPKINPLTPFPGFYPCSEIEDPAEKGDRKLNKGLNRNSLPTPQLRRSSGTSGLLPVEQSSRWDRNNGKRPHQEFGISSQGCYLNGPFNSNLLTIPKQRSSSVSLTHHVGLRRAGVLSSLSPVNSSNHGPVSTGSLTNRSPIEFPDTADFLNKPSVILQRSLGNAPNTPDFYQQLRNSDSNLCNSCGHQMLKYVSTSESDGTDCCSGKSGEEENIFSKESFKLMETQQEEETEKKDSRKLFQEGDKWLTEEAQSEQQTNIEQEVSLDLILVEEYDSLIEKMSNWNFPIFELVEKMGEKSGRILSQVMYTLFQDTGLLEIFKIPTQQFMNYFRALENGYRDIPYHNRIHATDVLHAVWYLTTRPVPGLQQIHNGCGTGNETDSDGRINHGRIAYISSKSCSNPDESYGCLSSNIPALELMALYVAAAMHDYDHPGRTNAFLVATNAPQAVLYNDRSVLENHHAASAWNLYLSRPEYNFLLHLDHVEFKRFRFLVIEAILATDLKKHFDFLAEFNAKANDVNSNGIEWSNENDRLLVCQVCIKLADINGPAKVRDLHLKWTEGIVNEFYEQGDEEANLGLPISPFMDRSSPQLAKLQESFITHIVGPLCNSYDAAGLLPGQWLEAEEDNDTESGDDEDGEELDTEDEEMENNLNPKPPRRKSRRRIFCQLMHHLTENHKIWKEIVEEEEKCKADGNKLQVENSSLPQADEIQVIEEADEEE

For experiment [4], the species on record is Homo sapiens. Put plainly: Selectivity ratio of IC50 for N-terminal GST-tagged full length recombinant human PDE6C to IC50 for N-terminal GST-tagged full length recombinant human PDE5A1 catalytic domain.
Experiment [5] has as its target 3',5'-cyclic-AMP phosphodiesterase 4A (Homo sapiens) (UniProt P27815). The experiment is described as follows: Inhibition of N-terminal GST-tagged full length recombinant human PDE4A1A expressed in Baculovirus infected Sf9 insect cells at 8 uM using FAM-cAMP as substrate after 1 hr by fluorescence polarization assay relative to control.
For experiment [6], the target named is Dual specificity calcium/calmodulin-dependent 3',5'-cyclic nucleotide phosphodiesterase 1A (Homo sapiens) (UniProt P54750). The experiment is described as follows: Inhibition of N-terminal GST-tagged full length recombinant human PDE1A expressed in Baculovirus infected Sf9 insect cells at 30 uM using FAM-cAMP as substrate after 1 hr by fluorescence polarization assay relative to control.
Sequence of Dual specificity calcium/calmodulin-dependent 3',5'-cyclic nucleotide phosphodiesterase 1A (Homo sapiens) (P54750 whole entry): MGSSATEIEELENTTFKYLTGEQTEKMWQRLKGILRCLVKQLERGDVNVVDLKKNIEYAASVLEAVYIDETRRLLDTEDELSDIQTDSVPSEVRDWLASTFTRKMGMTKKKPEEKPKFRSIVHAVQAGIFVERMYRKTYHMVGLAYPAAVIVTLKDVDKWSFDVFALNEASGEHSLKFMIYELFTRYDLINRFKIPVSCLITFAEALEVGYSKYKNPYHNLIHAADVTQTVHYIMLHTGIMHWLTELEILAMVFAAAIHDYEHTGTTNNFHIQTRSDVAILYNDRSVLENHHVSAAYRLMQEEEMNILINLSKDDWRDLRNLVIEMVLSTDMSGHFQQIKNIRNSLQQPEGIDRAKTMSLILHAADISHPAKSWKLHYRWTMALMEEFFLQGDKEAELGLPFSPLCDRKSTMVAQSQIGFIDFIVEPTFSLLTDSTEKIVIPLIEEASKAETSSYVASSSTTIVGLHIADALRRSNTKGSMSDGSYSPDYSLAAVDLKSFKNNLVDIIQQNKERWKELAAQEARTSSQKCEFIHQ

The species named for experiment [7] is Homo sapiens. The experiment is described as follows: Selectivity ratio of IC50 for N-terminal GST-tagged full length recombinant human PDE4A1A to IC50 for N-terminal GST-tagged full length recombinant human PDE5A1 catalytic domain.
Experiment [8] deals with cGMP-dependent 3',5'-cyclic phosphodiesterase (Homo sapiens) (UniProt O00408). The experiment is described as follows: Inhibition of N-terminal FLAG-tagged human PDE2A1 (2 to 941 residues) expressed in Baculovirus infected Sf9 insect cells at 30 uM using FAM-cAMP as substrate after 1 hr by fluorescence polarization assay relative to control.
Sequence of cGMP-dependent 3',5'-cyclic phosphodiesterase (Homo sapiens) (O00408 whole entry, the tested form may be a part): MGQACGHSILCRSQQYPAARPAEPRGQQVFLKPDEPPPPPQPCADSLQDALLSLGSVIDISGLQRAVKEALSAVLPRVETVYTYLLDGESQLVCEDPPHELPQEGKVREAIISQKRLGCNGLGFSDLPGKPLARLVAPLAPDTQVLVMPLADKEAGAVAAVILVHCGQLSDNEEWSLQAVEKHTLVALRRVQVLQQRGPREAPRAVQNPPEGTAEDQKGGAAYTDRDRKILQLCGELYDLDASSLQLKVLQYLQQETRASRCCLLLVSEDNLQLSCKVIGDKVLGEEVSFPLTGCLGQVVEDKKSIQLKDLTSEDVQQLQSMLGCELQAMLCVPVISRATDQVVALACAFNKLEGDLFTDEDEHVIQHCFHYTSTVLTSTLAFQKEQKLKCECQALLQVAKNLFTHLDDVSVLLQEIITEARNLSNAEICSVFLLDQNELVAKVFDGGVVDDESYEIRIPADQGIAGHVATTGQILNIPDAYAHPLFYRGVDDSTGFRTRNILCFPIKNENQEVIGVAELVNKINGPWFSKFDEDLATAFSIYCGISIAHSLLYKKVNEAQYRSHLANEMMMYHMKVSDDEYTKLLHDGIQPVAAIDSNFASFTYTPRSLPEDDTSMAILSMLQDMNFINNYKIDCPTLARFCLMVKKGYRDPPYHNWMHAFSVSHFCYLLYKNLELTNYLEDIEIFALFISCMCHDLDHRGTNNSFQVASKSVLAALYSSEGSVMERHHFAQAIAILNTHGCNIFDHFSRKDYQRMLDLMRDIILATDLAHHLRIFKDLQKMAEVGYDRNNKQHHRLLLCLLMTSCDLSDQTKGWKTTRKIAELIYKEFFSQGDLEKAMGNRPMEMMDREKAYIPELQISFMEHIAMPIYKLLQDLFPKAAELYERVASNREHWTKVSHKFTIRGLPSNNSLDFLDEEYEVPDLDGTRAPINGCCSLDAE
Experiment [9] is filed under the species Homo sapiens. Put plainly: Selectivity ratio of IC50 for N-terminal GST-tagged full length recombinant human PDE1A to IC50 for N-terminal GST-tagged full length recombinant human PDE5A1 catalytic domain.
Experiment [10] deals with Cone cGMP-specific 3',5'-cyclic phosphodiesterase subunit alpha' (Homo sapiens, UniProt P51160). Put plainly: Inhibition of N-terminal GST-tagged full length recombinant human PDE6C expressed in Baculovirus infected Sf9 insect cells using […] as substrate after 1 hr by fluorescence polarization assay.
Sequence of Cone cGMP-specific 3',5'-cyclic phosphodiesterase subunit alpha' (P51160 whole entry, the tested form may be a part): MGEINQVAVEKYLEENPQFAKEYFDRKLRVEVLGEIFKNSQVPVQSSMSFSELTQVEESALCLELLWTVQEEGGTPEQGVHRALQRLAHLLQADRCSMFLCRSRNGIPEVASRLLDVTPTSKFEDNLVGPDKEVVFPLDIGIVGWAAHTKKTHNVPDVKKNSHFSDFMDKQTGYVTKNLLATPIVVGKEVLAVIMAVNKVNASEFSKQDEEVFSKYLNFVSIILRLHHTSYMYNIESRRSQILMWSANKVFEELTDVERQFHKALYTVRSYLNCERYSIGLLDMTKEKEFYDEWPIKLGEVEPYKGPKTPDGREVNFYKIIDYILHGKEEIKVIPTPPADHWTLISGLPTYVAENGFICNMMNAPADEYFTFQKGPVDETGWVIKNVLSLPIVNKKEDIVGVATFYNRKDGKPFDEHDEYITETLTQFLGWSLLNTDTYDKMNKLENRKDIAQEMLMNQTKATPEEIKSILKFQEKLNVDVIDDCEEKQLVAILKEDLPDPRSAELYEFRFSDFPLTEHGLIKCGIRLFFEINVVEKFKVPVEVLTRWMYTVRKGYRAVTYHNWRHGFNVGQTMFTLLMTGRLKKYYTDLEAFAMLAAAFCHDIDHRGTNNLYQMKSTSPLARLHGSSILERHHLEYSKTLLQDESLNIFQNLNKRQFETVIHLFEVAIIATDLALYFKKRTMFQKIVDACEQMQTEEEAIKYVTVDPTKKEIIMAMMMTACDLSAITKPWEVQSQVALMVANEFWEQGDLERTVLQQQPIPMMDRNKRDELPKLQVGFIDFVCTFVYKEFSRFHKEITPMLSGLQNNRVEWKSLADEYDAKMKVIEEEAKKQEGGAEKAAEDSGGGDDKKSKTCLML
Experiment [11] is filed under the species Homo sapiens. Put plainly: Selectivity ratio of IC50 for N-terminal GST-tagged recombinant human PDE3B (592 end residues) to IC50 for N-terminal GST-tagged full length recombinant human PDE5A1 catalytic domain.
The target in experiment [12] is cGMP-dependent 3',5'-cyclic phosphodiesterase (Homo sapiens) (UniProt O00408). The experiment is described as follows: Inhibition of N-terminal FLAG-tagged human PDE2A1 (2 to 941 residues) expressed in Baculovirus infected Sf9 insect cells at 5.5 uM using FAM-cAMP as substrate after 1 hr by fluorescence polarization assay relative to control.
The next experiment deals with Thoracic aorta. Put plainly: Vasorelaxant activity in norepinephrine-pretreated New Zealand rabbit thoracic aorta assessed as increase in aortic relaxation at 1 uM measured after 15 mins relative to control. Details: scale not given: the % may be the effect or the level left. In kind it is functional, Oryctolagus cuniculus. In short, it runs like this:
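Thoracic aortic rings from New Zealand white rabbits were held in Krebs buffer at 2 g resting tension (0%) and equilibrated 2 h. Rings were contracted to maximum with 1 µM norepinephrine (100%). Compounds were added cumulatively at 15 min intervals, with tension recorded 15 min after each dose. Relaxation % = (max − recorded)/(max − 2 g) × 100; n = 1–2 rings.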

Experiment [13] has as its target Dual specificity calcium/calmodulin-dependent 3',5'-cyclic nucleotide phosphodiesterase 1A (Homo sapiens) (UniProt P54750). Put plainly: Inhibition of N-terminal GST-tagged full length recombinant human PDE1A expressed in Baculovirus infected Sf9 insect cells at 5.5 uM using FAM-cAMP as substrate after 1 hr by fluorescence polarization assay relative to control.

Experiment [14] addresses 3',5'-cyclic-AMP phosphodiesterase 4A (Homo sapiens) (UniProt P27815). Put plainly: Inhibition of N-terminal GST-tagged full length recombinant human PDE4A1A expressed in Baculovirus infected Sf9 insect cells at 1 uM using FAM-cAMP as substrate after 1 hr by fluorescence polarization assay relative to control.
The target in experiment [15] is cGMP-inhibited 3',5'-cyclic phosphodiesterase 3B (Homo sapiens) (UniProt Q13370). Put plainly: Inhibition of N-terminal GST-tagged recombinant human PDE3B (592 end residues) expressed in Baculovirus infected Sf9 insect cells at 5.5 uM using FAM-cAMP as substrate after 1 hr by fluorescence polarization assay relative to control.
Experiment [16] concerns the target T1, cGMP-specific 3',5'-cyclic phosphodiesterase. Put plainly: Inhibition of PDE5 (unknown origin).
Experiment [17] concerns the target 3',5'-cyclic-AMP phosphodiesterase 4A (Homo sapiens) (UniProt P27815). The experiment is described as follows: Inhibition of N-terminal GST-tagged full length recombinant human PDE4A1A expressed in Baculovirus infected Sf9 insect cells at 1.5 uM using FAM-cAMP as substrate after 1 hr by fluorescence polarization assay relative to control.
Experiment [18] deals with cGMP-dependent 3',5'-cyclic phosphodiesterase (Homo sapiens) (UniProt O00408). The experiment is described as follows: Inhibition of N-terminal FLAG-tagged human PDE2A1 (2 to 941 residues) expressed in Baculovirus infected Sf9 insect cells at 6 uM using FAM-cAMP as substrate after 1 hr by fluorescence polarization assay relative to control.
The target of experiment [19] is cGMP-inhibited 3',5'-cyclic phosphodiesterase 3B (Homo sapiens) (UniProt Q13370). Put plainly: Inhibition of N-terminal GST-tagged recombinant human PDE3B (592 end residues) expressed in Baculovirus infected Sf9 insect cells at 6 uM using FAM-cAMP as substrate after 1 hr by fluorescence polarization assay relative to control.
Experiment [20] deals with Dual specificity calcium/calmodulin-dependent 3',5'-cyclic nucleotide phosphodiesterase 1A (Homo sapiens) (UniProt P54750). The experiment is described as follows: Inhibition of N-terminal GST-tagged full length recombinant human PDE1A expressed in Baculovirus infected Sf9 insect cells at 6 uM using FAM-cAMP as substrate after 1 hr by fluorescence polarization assay relative to control.

In experiment [21] the target is cGMP-dependent 3',5'-cyclic phosphodiesterase (Homo sapiens) (UniProt O00408). Put plainly: Inhibition of N-terminal FLAG-tagged human PDE2A1 (2 to 941 residues) expressed in Baculovirus infected Sf9 insect cells at 25 uM using FAM-cAMP as substrate after 1 hr by fluorescence polarization assay relative to control.
The target in experiment [22] is 3',5'-cyclic-AMP phosphodiesterase 4A (Homo sapiens) (UniProt P27815). Put plainly: Inhibition of N-terminal GST-tagged full length recombinant human PDE4A1A expressed in Baculovirus infected Sf9 insect cells at 6 uM using FAM-cAMP as substrate after 1 hr by fluorescence polarization assay relative to control.
Sequence of 3',5'-cyclic-AMP phosphodiesterase 4A (Homo sapiens) (P27815 whole entry, the tested form may be a part): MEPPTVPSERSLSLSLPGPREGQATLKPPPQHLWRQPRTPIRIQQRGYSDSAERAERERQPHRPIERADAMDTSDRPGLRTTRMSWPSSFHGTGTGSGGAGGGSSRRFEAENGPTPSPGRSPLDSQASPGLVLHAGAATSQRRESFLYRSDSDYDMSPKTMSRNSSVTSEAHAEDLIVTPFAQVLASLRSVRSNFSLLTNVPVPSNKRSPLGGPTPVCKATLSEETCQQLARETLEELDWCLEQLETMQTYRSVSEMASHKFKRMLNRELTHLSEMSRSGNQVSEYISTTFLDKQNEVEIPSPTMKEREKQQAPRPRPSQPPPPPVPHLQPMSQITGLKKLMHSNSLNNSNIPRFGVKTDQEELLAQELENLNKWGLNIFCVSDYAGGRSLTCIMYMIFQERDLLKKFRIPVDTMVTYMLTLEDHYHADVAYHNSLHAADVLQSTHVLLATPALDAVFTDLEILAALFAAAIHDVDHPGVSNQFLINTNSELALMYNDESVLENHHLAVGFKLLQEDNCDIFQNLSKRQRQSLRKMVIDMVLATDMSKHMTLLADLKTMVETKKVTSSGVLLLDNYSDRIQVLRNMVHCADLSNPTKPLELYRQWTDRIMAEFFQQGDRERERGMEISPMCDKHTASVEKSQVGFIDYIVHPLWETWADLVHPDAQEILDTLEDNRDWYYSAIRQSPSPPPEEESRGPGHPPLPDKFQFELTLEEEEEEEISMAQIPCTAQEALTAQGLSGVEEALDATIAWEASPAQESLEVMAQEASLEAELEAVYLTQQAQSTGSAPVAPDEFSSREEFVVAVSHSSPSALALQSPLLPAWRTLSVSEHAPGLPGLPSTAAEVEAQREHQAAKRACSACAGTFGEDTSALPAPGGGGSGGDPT
The target in experiment [23] is cGMP-inhibited 3',5'-cyclic phosphodiesterase 3B (Homo sapiens) (UniProt Q13370). The experiment is described as follows: Inhibition of N-terminal GST-tagged recombinant human PDE3B (592 end residues) expressed in Baculovirus infected Sf9 insect cells at 25 uM using FAM-cAMP as substrate after 1 hr by fluorescence polarization assay relative to control.
Experiment [24] addresses Dual specificity calcium/calmodulin-dependent 3',5'-cyclic nucleotide phosphodiesterase 1A (Homo sapiens) (UniProt P54750). Put plainly: Inhibition of N-terminal GST-tagged full length recombinant human PDE1A expressed in Baculovirus infected Sf9 insect cells at 25 uM using FAM-cAMP as substrate after 1 hr by fluorescence polarization assay relative to control.

Regarding `CCc1ccc(C2c3[nH]c4ccccc4c(=O)c3CN2c2ncc(-c3ccc(OC)cc3)cn2)s1` (stereo not given), the IC50 – broadly, the concentration that gives 50% inhibition – in experiment [1] was determined as 6.45 nM.

As to `CCc1ccc(C2c3[nH]c4ccccc4c(=O)c3CN2c2ncccn2)o1` (stereo not given), the Ratio IC50 in the experiment filed under Homo sapiens [2] is > 10000; in the experiment filed under Homo sapiens [4], 2; in the experiment filed under Homo sapiens [7] it was > 2500; in the experiment filed under Homo sapiens [9], > 10000; in the experiment filed under Homo sapiens [11] it was > 10000. The inhibition (usually the share of the control response that was lost under treatment) came to 3.5% in experiment [3], 11% in experiment [5], 3.5% in experiment [6] and 33% in [8]. Further, the IC50 in [1] was found to be 3.14 nM; in experiment [10], 6.2 nM.

As for `CCc1ccc(C2c3[nH]c4ccccc4c(=O)c3CN2c2ncc(-c3ccccn3)cn2)o1` (racemic), the Ratio IC50 was > 10000 in the experiment listed under Homo sapiens [2]; 4.3 in the experiment filed under Homo sapiens [4]; > 2500 in the experiment listed under Homo sapiens [7]; > 10000 in the experiment filed under Homo sapiens [9]; > 10000 in the experiment listed under Homo sapiens [11]. For the same molecule, the inhibition is 10% in experiment [12], 2.5% in experiment [13], 5% in experiment [14] and 8% in experiment [15]. In addition, the Activity in the experiment with Thoracic aorta is recorded as >90%. For the same molecule, the IC50 in experiment [1] is 0.54 nM; in experiment [10], 2.3 nM.

For the molecule `OCc1ccoc1-c1nccc2c1[nH]c1ccccc12`, half-maximal inhibition in experiment [16] (IC50) was put at 4900 nM.

Take `CCc1ccc(C2c3[nH]c4ccccc4c(=O)c3CN2c2ccccn2)s1` (stereo not given): the IC50 in experiment [1] amounted to 2.85 nM.

For the molecule `CCc1ccc(C2c3[nH]c4ccccc4c(=O)c3CN2c2ncc(-c3ccccn3)cn2)s1` (racemic), the inhibition worked out at 3% in experiment [17], 7% in experiment [18], 2.5% in experiment [19] and 2.5% in experiment [20]. The Ratio IC50 was > 10000 in the experiment listed under Homo sapiens [2]; 8 in the experiment listed under Homo sapiens [4]; > 2500 in the experiment listed under Homo sapiens [7]; > 10000 in the experiment listed under Homo sapiens [9]; > 10000 in the experiment listed under Homo sapiens [11]. Moreover, the Activity with Thoracic aorta is reported as >90%. Besides, the figures for the IC50 in [1] and in experiment [10] were 0.6 nM and 4.8 nM, respectively.

Consider `CCc1ccc(C2c3[nH]c4ccccc4c(=O)c3CN2c2ncccn2)s1` (stereo not given), for which the inhibition in [21] came to 37%; in [22], 8%; in experiment [23], 2.5%; in [24] it was 3.5%. In addition, the Ratio IC50 in the experiment filed under Homo sapiens [2] is > 10000; in the experiment listed under Homo sapiens [4], 1.5; in the experiment filed under Homo sapiens [7], > 2500; in the experiment filed under Homo sapiens [9], > 10000; in the experiment filed under Homo sapiens [11], > 10000. The 50% inhibitory concentration (IC50) in [1] worked out at 2.5 nM; in experiment [10], 3.7 nM.

Regarding `CCc1ccc(C2c3[nH]c4ccccc4c(=O)c3CN2c2ncc(-c3cccnc3F)cn2)s1` (stereo not given), the IC50 in [1] was determined as 0.82 nM.
